# Several values for one entry are separate records, joined by “and”; a condition that tells them apart may be missing. Equal values may be shown once. Entries after “also recorded” stand apart in the source; their conditions may differ. Where a name gives a salt, the structure may show the parent alone. Read-outs that look alike come from different tables or passages of the source. Marks after values point to notes of the source that are not given here.
# Experiments:
# [1] = test system: DENV-2 New Guinea C strain; assay: DENV-2 plaque reduction neutralization test; assay type: cell-based, dengue virus type 2; settings: for Selectivity index (DENV-2): CC50/IC50, '>' values with absence of cytotoxicity; for IC50: Dengue virus, DENV2, BHK-21, read-out: IC50 against DENV-2
# How it was run: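 DENV-2 New Guinea C was propagated in C6/36 cells (L15, 3% FBS, 28 °C). 2-fold dilutions were made: extract fraction 166.67 to 0.08 μg/mL, flavonoids 500.00 to 15.63 μg/mL. Each was preincubated 1 h with 90 PFU, then adsorbed 1 h at 37 °C on BHK-21 monolayers (RPMI-1640, 10% FBS). Plates had 1% carboxymethylcellulose overlay for 6 d, then crystal violet plaque count. Run in duplicate, with mAb 3H5 as positive control. IC50 came from % plaque reduction curves.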
# [2] = test system: HSV-1; settings: cited from earlier work
# [3] = test system: CCL9.1 cells
# [4] = in vitro; settings: mouse
# [5] = test system: mouse hepatitis virus (MHV); assay: microbe, parasite or virus in culture; assay type: cell-based, murine coronavirus; settings: for IC50: read-out: IC50 against MHV
# [6] = MTT cell viability and proliferation assay, BHK-21 cells; assay type: cell-based, baby hamster; settings: hamster, BHK-21 cells (monolayers)
# How it was run: (§1)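 BHK-21 monolayers were exposed to test compound for 48 h at 37 °C, 5% CO2, at the concentrations used in neutralization tests. MTT was added for 4 h, then 100 g/L SDS in 0.01 mol/L HCl overnight in the dark at room temperature. OD was read at 570 nm. Inhibition rate was taken relative to solvent-treated cells, and CC50 came from the concentration plot. Experiments were repeated; mean and standard deviation reported.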
# [7] = test system: BHK-21 cells; assay: as above; assay type: cell-based, baby hamster; settings: at concentrations tested in PRNT
# How it was run: as §1
SMILES,Selectivity index (DENV-2) [1],IC50 [1] [µg/mL],Activity on HSV-1 among flavonoids [2],CC50 ([3]; mouse) [µg/mL],CC50 [4] [µg/mL],Duration of inhibition of viral infectivity [5],Selectivity index (MHV) [5],"IC50 ([5]; Murine coronavirus, 1 h) [µg/mL]",CC50 at 48 h [6] [µg/mL],"Anti-DENV-2 activity ([1]; PRNT, 500.00 down to 15.63 μg/mL)",Antiviral activity against MHV [5],IC50 against MHV [5],Cytotoxicity to BHK cells [7],Cytotoxicity on CCL9.1 cells [3],MHV inhibition [5],"MIC, anti-MHV activity [5]",IC50 ([5]; Murine coronavirus) [µg/mL],"MIC ([5]; Murine coronavirus, read-out: MIC, anti-MHV activity) [µg/mL]"
"O=c1c(O)c(-c2ccc(O)c(O)c2)oc2cc(O)cc(O)c12 [Quercetin, quercetin]",0.88,177,highest activity,116.52,116,up to 6 d,0.93,125,155,–,–,–,–,–,–,–,–,–
"C[C@@H]1O[C@@H](OC[C@H]2O[C@@H](Oc3c(-c4ccc(O)c(O)c4)oc4cc(O)cc(O)c4c3=O)[C@H](O)[C@@H](O)[C@@H]2O)[C@H](O)[C@H](O)[C@H]1O [Rutin, quercetin-3-rutinoside]",–,–,no effect at all,–,–,–,–,–,–,no anti-DENV-2 activity was detected,did not exhibit antiviral activity,NIL,without cytotoxicity,–,–,–,–,–
"C[C@@H]1O[C@@H](Oc2c(-c3ccc(O)c(O)c3)oc3cc(O)cc(O)c3c2=O)[C@H](O)[C@H](O)[C@H]1O [Quercitrin, quercetin-3-L-rhamnoside]",>1.07 ^c,467,–,–,–,–,–,–,–,–,did not exhibit antiviral activity,NIL,did not cause cytotoxicity,–,–,–,–,–
"CN(C)CCCSc1ccccc1NC(=O)/C=C/c1ccccc1 [Cinanserin, cinanserin hydrochloride]",–,–,–,–,–,2 days,>4.00 ^c and >2.00 ^c,–,–,–,–,62.50 µg/mL,–,minimal or no cytotoxicity,no viral inhibition; also recorded: could not inhibit MHV,62.50 µg/mL and 62.5 µg/mL,31.2,31.2
